Tested on: not listed separately
Assay: pKa value by potentiometric method
Assay type: physicochemical
Outline: (§1)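 Potentiometric titration in MeOH–H2O cosolvent with ionic strength set by 0.15 M KCl. Three titrations at different water/cosolvent ratios gave psKa values. Aqueous pKa was obtained by Yasuda–Shedlovsky extrapolation to 100% water, plotting psKa + log[H2O] against 1/ε.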

Row | SMILES | pKa
1 | FC(F)(Cc1c[nH]c2ccc(-n3cnnc3)cc12)CN1CCC(Cc2ccccc2)CC1 | 6.7
2 | CN(Cc1ccccc1)C1CCN(CC(F)Cc2c[nH]c3ccc(-n4cnnc4)cc23)CC1 (centres undefined) | 8.5
3 | CN(Cc1ccccc1)[C@H]1CCN(CCCc2c[nH]c3ccc(-n4cnnc4)cc23)C[C@H]1F | 8
4 | FC1(Cc2ccccc2)CCN(CCCc2c[nH]c3ccc(-n4cnnc4)cc23)CC1 | 8.8

Second part, the molecule after the results:

Row | pKa | SMILES
5 | 6.9 | CN(Cc1ccccc1C(F)(F)F)[C@H]1CCN(CCCc2c[nH]c3ccc(-n4cnnc4)cc23)C[C@@H]1F
6 | 7.7 | CN(Cc1ccccc1C(F)(F)F)[C@H]1CCN(CCCc2c[nH]c3ccc(-n4cnnc4)cc23)C[C@H]1F

Target: T1, 5-hydroxytryptamine receptor 1B (Homo sapiens, UniProt P28222)
Assay: Efficacy was evaluated relative to human 5-HT1B receptor using [35S]GTP-gamma-S, as radioligand
Assay type: functional

T1 sequence (P28222 whole entry): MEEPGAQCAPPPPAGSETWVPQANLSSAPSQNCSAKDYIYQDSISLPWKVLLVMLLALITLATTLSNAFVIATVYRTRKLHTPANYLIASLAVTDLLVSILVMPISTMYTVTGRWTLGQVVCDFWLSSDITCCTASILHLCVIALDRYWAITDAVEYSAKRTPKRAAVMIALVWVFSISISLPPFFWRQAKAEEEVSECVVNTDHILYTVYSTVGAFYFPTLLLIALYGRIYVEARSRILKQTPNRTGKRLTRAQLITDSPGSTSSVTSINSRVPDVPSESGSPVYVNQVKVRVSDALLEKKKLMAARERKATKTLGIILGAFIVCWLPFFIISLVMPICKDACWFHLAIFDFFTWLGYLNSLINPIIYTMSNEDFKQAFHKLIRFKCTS

Row | SMILES | Efficacy [%]
7 | CC(CN1CCN(CC(F)(F)Cc2c[nH]c3ccc(-n4cnnc4)cc23)CC1)c1ccccc1 (centres undefined) | 53
8 | CN(Cc1ccccc1)C1CCN(CC(F)Cc2c[nH]c3ccc(-n4cnnc4)cc23)CC1 (centres undefined) | 59
9 | FC1(Cc2ccccc2)CCN(CCCc2c[nH]c3ccc(-n4cnnc4)cc23)CC1 | 67

Continued, values first:

Row | Efficacy [%] | SMILES
10 | 88 | Fc1cccc(CCC2(F)CCN(CCCc3c[nH]c4ccc(-n5cnnc5)cc34)CC2)c1
11 | 77 | CN(Cc1ccccc1)C1CCN(CCCc2c[nH]c3ccc(-n4cnnc4)cc23)CC1

Target: T1, 5-hydroxytryptamine receptor 1B
Assay: Displacement of specific [3H]5-HT binding to cloned human 5-hydroxytryptamine 1B receptor expressed in CHO cells
Assay type: cell-based
Outline: (§2)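 Radioligand binding to human 5-HT1D and 5-HT1B receptors stably expressed in CHO cells. Radioligand was used at approximately its KD for each receptor. IC50 values are the logarithmic mean of 2–5 independent determinations, each run in duplicate. Maximum variance from the mean of log(IC50) was 4%. Selectivity is IC50(1B)/IC50(1D).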

Row | SMILES | IC50 [nM]
12 | FC(F)(Cc1c[nH]c2ccc(-n3cnnc3)cc12)CN1CCC(Cc2ccccc2)CC1 | 1300
13 | CC(CN1CCN(CC(F)(F)Cc2c[nH]c3ccc(-n4cnnc4)cc23)CC1)c1ccccc1 (centres undefined) | 1800
14 | CN(Cc1ccccc1)C1CCN(CC(F)Cc2c[nH]c3ccc(-n4cnnc4)cc23)CC1 (centres undefined) | 1200
15 | CN(Cc1ccccc1)[C@H]1CCN(CCCc2c[nH]c3ccc(-n4cnnc4)cc23)C[C@H]1F | 220
16 | FC1(Cc2ccccc2)CCN(CCCc2c[nH]c3ccc(-n4cnnc4)cc23)CC1 | 15

Now from value to molecule:

Row | IC50 [nM] | SMILES
17 | 220 | CN(Cc1ccccc1C(F)(F)F)[C@H]1CCN(CCCc2c[nH]c3ccc(-n4cnnc4)cc23)C[C@@H]1F
18 | 22 | Fc1cccc(CCC2(F)CCN(CCCc3c[nH]c4ccc(-n5cnnc5)cc34)CC2)c1
19 | 140 | CN(Cc1ccccc1)C1CCN(CCCc2c[nH]c3ccc(-n4cnnc4)cc23)CC1
20 | 220 | CN(Cc1ccccc1C(F)(F)F)[C@H]1CCN(CCCc2c[nH]c3ccc(-n4cnnc4)cc23)C[C@H]1F

Target: T2, 5-hydroxytryptamine receptor 1D (Homo sapiens, UniProt P28221)
Assay: Efficacy was evaluated relative to human 5-hydroxytryptamine 1D receptor using [35S]GTP-gamma-S, as radioligand
Assay type: functional

T2 sequence (P28221 whole entry): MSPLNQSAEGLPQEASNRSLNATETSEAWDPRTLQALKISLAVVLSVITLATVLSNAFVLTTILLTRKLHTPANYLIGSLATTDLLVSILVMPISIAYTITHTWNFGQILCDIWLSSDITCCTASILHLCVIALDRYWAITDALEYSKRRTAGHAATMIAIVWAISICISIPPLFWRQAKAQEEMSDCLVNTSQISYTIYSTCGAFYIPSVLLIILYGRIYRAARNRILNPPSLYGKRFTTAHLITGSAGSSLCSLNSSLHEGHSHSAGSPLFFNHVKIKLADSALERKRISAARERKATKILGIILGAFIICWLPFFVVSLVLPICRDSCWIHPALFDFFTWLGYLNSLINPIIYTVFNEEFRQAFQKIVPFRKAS

Row | Efficacy [%] | SMILES
21 | 123 | CC(CN1CCN(CC(F)(F)Cc2c[nH]c3ccc(-n4cnnc4)cc23)CC1)c1ccccc1 (centres undefined)

Tested on: Rattus norvegicus
Assay: Oral absorption study in rat plasma obtained from hepatic portal vein after 0.5 hours of administration of 3 mg/kg orally
Assay type: functional, organism-based
Design: dose 3 mg/kg
Outline: (§3)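 Male Sprague–Dawley rats, fasted overnight and with no surgery, received 3 mg/kg orally as a 0.6 mg/mL solution in PEG 400:5 mM HCl (25:75 v/v). Terminal blood was taken from the heart and hepatic portal vein under isoflurane at 0.5 and 2 h, three rats per time point. Plasma drug was measured by electrospray mass spectrometry. Values are mean ± SEM.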

Row | SMILES | Plasma concentration [ng/mL]
22 | CN(Cc1ccccc1)C1CCN(CC(F)Cc2c[nH]c3ccc(-n4cnnc4)cc23)CC1 (centres undefined) | 57
23 | CN(Cc1ccccc1)C1CCN(CCCc2c[nH]c3ccc(-n4cnnc4)cc23)CC1 | 4
24 | CN(Cc1ccccc1)[C@H]1CCN(CCCc2c[nH]c3ccc(-n4cnnc4)cc23)C[C@H]1F | 216
25 | FC1(Cc2ccccc2)CCN(CCCc2c[nH]c3ccc(-n4cnnc4)cc23)CC1 | 570

Tested on: Rattus norvegicus
Assay: Oral absorption study in rat plasma obtained from hepatic portal vein after 2 hours of administration of 3 mg/kg orally
Assay type: functional, organism-based
Design: dose 3 mg/kg
Outline: as §3

Row | SMILES | Plasma concentration [ng/mL]
26 | CN(Cc1ccccc1)C1CCN(CC(F)Cc2c[nH]c3ccc(-n4cnnc4)cc23)CC1 (centres undefined) | 217
27 | CN(Cc1ccccc1)C1CCN(CCCc2c[nH]c3ccc(-n4cnnc4)cc23)CC1 | 66
28 | CN(Cc1ccccc1)[C@H]1CCN(CCCc2c[nH]c3ccc(-n4cnnc4)cc23)C[C@H]1F | 136
29 | FC1(Cc2ccccc2)CCN(CCCc2c[nH]c3ccc(-n4cnnc4)cc23)CC1 | 273

Tested on: Rattus norvegicus
Assay: Oral absorption study in rat plasma obtained from cardiac blood samples after 0.5 hours of administration of 3 mg/kg orally
Assay type: functional, organism-based
Design: dose 3 mg/kg
Outline: as §3

Row | SMILES | Plasma concentration [ng/mL]
30 | CN(Cc1ccccc1)C1CCN(CC(F)Cc2c[nH]c3ccc(-n4cnnc4)cc23)CC1 (centres undefined) | 2
31 | CN(Cc1ccccc1)C1CCN(CCCc2c[nH]c3ccc(-n4cnnc4)cc23)CC1 | < 1
32 | CN(Cc1ccccc1)[C@H]1CCN(CCCc2c[nH]c3ccc(-n4cnnc4)cc23)C[C@H]1F | 2
33 | FC1(Cc2ccccc2)CCN(CCCc2c[nH]c3ccc(-n4cnnc4)cc23)CC1 | 52

Target: T2, 5-hydroxytryptamine receptor 1D
Assay: Displacement of specific [3H]5-HT binding to cloned human 5-hydroxytryptamine 1D receptor expressed in CHO cells
Assay type: cell-based
Outline: as §2

Row | SMILES | IC50 [nM]
34 | FC(F)(Cc1c[nH]c2ccc(-n3cnnc3)cc12)CN1CCC(Cc2ccccc2)CC1 | 78
35 | CC(CN1CCN(CC(F)(F)Cc2c[nH]c3ccc(-n4cnnc4)cc23)CC1)c1ccccc1 (centres undefined) | 6.2
36 | CN(Cc1ccccc1)[C@H]1CCN(CCCc2c[nH]c3ccc(-n4cnnc4)cc23)C[C@H]1F | 12
37 | FC1(Cc2ccccc2)CCN(CCCc2c[nH]c3ccc(-n4cnnc4)cc23)CC1 | 0.9

Next, values leading:

Row | IC50 [nM] | SMILES
38 | 13 | CN(Cc1ccccc1C(F)(F)F)[C@H]1CCN(CCCc2c[nH]c3ccc(-n4cnnc4)cc23)C[C@@H]1F
39 | 0.7 | Fc1cccc(CCC2(F)CCN(CCCc3c[nH]c4ccc(-n5cnnc5)cc34)CC2)c1
40 | 2.1 | CN(Cc1ccccc1)C1CCN(CCCc2c[nH]c3ccc(-n4cnnc4)cc23)CC1
41 | 9.3 | CN(Cc1ccccc1C(F)(F)F)[C@H]1CCN(CCCc2c[nH]c3ccc(-n4cnnc4)cc23)C[C@H]1F

Target: T1, 5-hydroxytryptamine receptor 1B
Assay: Agonist-induced [35S]GTP-gamma-S, binding in CHO cells stably transfected with human 5-hydroxytryptamine 1B receptor
Assay type: functional, cell-based
Outline: (§4)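 [35S]GTPγS binding stimulated by agonist, measured in CHO cells stably transfected with the human 5-HT1D or 5-HT1B receptor. EC50 values are the logarithmic mean of 2–3 independent determinations. Maximum variance of individual log(EC50) values from the mean was 4%.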

Row | SMILES | EC50 [nM]
42 | CC(CN1CCN(CC(F)(F)Cc2c[nH]c3ccc(-n4cnnc4)cc23)CC1)c1ccccc1 (centres undefined) | 5100
43 | CN(Cc1ccccc1)C1CCN(CC(F)Cc2c[nH]c3ccc(-n4cnnc4)cc23)CC1 (centres undefined) | 10300
44 | FC1(Cc2ccccc2)CCN(CCCc2c[nH]c3ccc(-n4cnnc4)cc23)CC1 | 66

Further lines, results first:

Row | EC50 [nM] | SMILES
45 | 440 | Fc1cccc(CCC2(F)CCN(CCCc3c[nH]c4ccc(-n5cnnc5)cc34)CC2)c1
46 | 1400 | CN(Cc1ccccc1)C1CCN(CCCc2c[nH]c3ccc(-n4cnnc4)cc23)CC1

Target: Serotonin 1 receptors; 5-HT1B & 5-HT1D (Homo sapiens) (UniProt P28222+P28221)
Assay: Selectivity towards 5-HT1D and to that of 5-HT1B in CHO cells
Assay type: cell-based
Outline: as §2

Row | SMILES | Selectivity
47 | FC(F)(Cc1c[nH]c2ccc(-n3cnnc3)cc12)CN1CCC(Cc2ccccc2)CC1 | 17
48 | CC(CN1CCN(CC(F)(F)Cc2c[nH]c3ccc(-n4cnnc4)cc23)CC1)c1ccccc1 (centres undefined) | 290
49 | CN(Cc1ccccc1)C1CCN(CC(F)Cc2c[nH]c3ccc(-n4cnnc4)cc23)CC1 (centres undefined) | 22
50 | CN(Cc1ccccc1)[C@H]1CCN(CCCc2c[nH]c3ccc(-n4cnnc4)cc23)C[C@H]1F | 18
51 | FC1(Cc2ccccc2)CCN(CCCc2c[nH]c3ccc(-n4cnnc4)cc23)CC1 | 17

The remaining lines, values ahead:

Row | Selectivity | SMILES
52 | 17 | CN(Cc1ccccc1C(F)(F)F)[C@H]1CCN(CCCc2c[nH]c3ccc(-n4cnnc4)cc23)C[C@@H]1F
53 | 31 | Fc1cccc(CCC2(F)CCN(CCCc3c[nH]c4ccc(-n5cnnc5)cc34)CC2)c1
54 | 67 | CN(Cc1ccccc1)C1CCN(CCCc2c[nH]c3ccc(-n4cnnc4)cc23)CC1
55 | 24 | CN(Cc1ccccc1C(F)(F)F)[C@H]1CCN(CCCc2c[nH]c3ccc(-n4cnnc4)cc23)C[C@H]1F

Tested on: Rattus norvegicus
Assay: Oral absorption study in rat plasma obtained from cardiac blood samples after 2 hours of administration of 3 mg/kg orally
Assay type: functional, organism-based
Design: dose 3 mg/kg
Outline: as §3

Row | SMILES | Plasma concentration [ng/mL]
56 | CN(Cc1ccccc1)C1CCN(CC(F)Cc2c[nH]c3ccc(-n4cnnc4)cc23)CC1 (centres undefined) | 10
57 | CN(Cc1ccccc1)C1CCN(CCCc2c[nH]c3ccc(-n4cnnc4)cc23)CC1 | 5
58 | CN(Cc1ccccc1)[C@H]1CCN(CCCc2c[nH]c3ccc(-n4cnnc4)cc23)C[C@H]1F | 3
59 | FC1(Cc2ccccc2)CCN(CCCc2c[nH]c3ccc(-n4cnnc4)cc23)CC1 | 35

Target: T2, 5-hydroxytryptamine receptor 1D
Assay: Agonist-induced [35S]GTP-gamma-S, binding in CHO cells stably transfected with human 5-hydroxytryptamine 1D receptor
Assay type: functional, cell-based
Outline: as §4

Row | SMILES | EC50 [nM]
60 | CC(CN1CCN(CC(F)(F)Cc2c[nH]c3ccc(-n4cnnc4)cc23)CC1)c1ccccc1 (centres undefined) | 16
61 | FC1(Cc2ccccc2)CCN(CCCc2c[nH]c3ccc(-n4cnnc4)cc23)CC1 | 0.4

Continued, values first:

Row | EC50 [nM] | SMILES
62 | 5 | Fc1cccc(CCC2(F)CCN(CCCc3c[nH]c4ccc(-n5cnnc5)cc34)CC2)c1
63 | 1.5 | CN(Cc1ccccc1)C1CCN(CCCc2c[nH]c3ccc(-n4cnnc4)cc23)CC1

Tested on: not listed separately
Assay: pKa value by potentiometric
Assay type: physicochemical
Outline: as §1

Row | pKa | SMILES
64 | 9.3 | CN(Cc1ccccc1)C1CCN(CCCc2c[nH]c3ccc(-n4cnnc4)cc23)CC1
